We go through three compounds from ChEMBL document CHEMBL5120843, “Structure and Antimicrobial Activity of Rare Lactone Lipids from the Sooty Mold (Scorias spongiosa)” (J Nat Prod, 2022).

The test system of assay [1] is Candida albicans. The experiment in a line: Antifungal activity against Candida albicans ATCC 90028 incubated for 46 to 50 hrs by CLSI protocol based assay. The assay is classed as functional, organism-based.
For assay [2], the system named is Nakaseomyces glabratus. The experiment in a line: Antifungal activity against Candida glabrata ATCC 90030 incubated for 46 to 50 hrs by CLSI protocol based assay. Format: functional, organism-based.
In assay [3] the test system is Nakaseomyces glabratus. Nature of the assay: Antifungal activity against Candida glabrata ATCC 90030 assessed as minimum inhibitory concentration incubated for 46 to 50 hrs by CLSI protocol based assay. Format: functional. To be noted: time 46-50 hrs. The procedure, abridged: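 Candida strains in RPMI 1640/0.2% dextrose/0.03% glutamine/MOPS, pH 6.0. Inoculum 1.5 × 10^3, samples serially diluted from DMSO stocks, duplicate wells, final concentration 1/100th of stock. Read at 530 nm before and after 35 °C for 46–50 h. MIC taken as lowest test concentration with no detectable growth.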

Assay [4] relates to Nakaseomyces glabratus. Nature of the assay: Antifungal activity against Candida glabrata ATCC 90030 assessed as minimum fungicidal concentration incubated for 46 to 50 hrs by CLSI protocol based assay. Format: functional. To be noted: time 46-50 hrs. The procedure, abridged:
(§1)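 After the Candida broth microdilution (RPMI/MOPS pH 6.0, 35 °C, 46–50 h), 5 μL from each clear well moved to fresh medium and incubated again under the same conditions. MFC defined as the lowest test concentration that kills the organism.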

The test system of assay [5] is Pichia kudriavzevii. The experiment in a line: Antifungal activity against Candida krusei ATCC 6258 incubated for 46 to 50 hrs by CLSI protocol based assay. The assay is classed as functional, organism-based.
Assay [6] concerns Pichia kudriavzevii. The experiment in a line: Antifungal activity against Candida krusei ATCC 6258 assessed as minimum inhibitory concentration incubated for 46 to 50 hrs by CLSI protocol based assay. The assay is classed as functional. To be noted: time 46-50 hrs. The procedure, abridged:
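Inoculum 1.5 × 10^3, samples serially diluted from DMSO stocks, duplicate wells, final concentration 1/100th of stock. Read at 530 nm before and after 35 °C for 46–50 h. MIC taken as lowest test concentration with no detectable growth.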

Assay [7] concerns Pichia kudriavzevii. Nature of the assay: Antifungal activity against Candida krusei ATCC 6258 assessed as minimum fungicidal concentration incubated for 46 to 50 hrs by CLSI protocol based assay. Format: functional. To be noted: time 46-50 hrs. A digest of the protocol:
as §1

Assay [8] concerns Cryptococcus neoformans. The experiment in a line: Antifungal activity against Cryptococcus neoformans ATCC 90113 incubated for 70 to 74 hrs by CLSI protocol based assay. Format: functional, organism-based.
Assay [9] has as its system Cryptococcus neoformans. Nature of the assay: Antifungal activity against Cryptococcus neoformans ATCC 90113 assessed as minimum inhibitory concentration incubated for 70 to 74 hrs by CLSI protocol based assay. Format: functional. To be noted: time 70-74 hrs. A digest of the protocol:
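Cryptococcus neoformans in Sabouraud dextrose broth at final 1.5 × 10^3, serially diluted samples in duplicate, final concentration 1/100th of stock. Read at 530 nm before and after 35 °C for 70–74 h. MIC is the lowest test concentration with no detectable growth.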

For assay [10], the system named is Cryptococcus neoformans. Nature of the assay: Antifungal activity against Cryptococcus neoformans ATCC 90113 assessed as minimum fungicidal concentration incubated for 70 to 74 hrs by CLSI protocol based assay. Format: functional. The following applies: time 70-74 hrs. A digest of the protocol: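 From clear wells of the Cryptococcus broth assay (Sabouraud dextrose, 35 °C, 70–74 h), 5 μL transferred to fresh medium and reincubated under the same conditions. MFC is the lowest concentration that kills the organism.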

Assay [11] has as its system Staphylococcus aureus. The experiment in a line: Antibacterial activity against Staphylococcus aureus ATCC 29213 incubated for 16 to 20 hrs by CLSI protocol based assay. The assay is classed as functional, organism-based.
The test system of assay [12] is Staphylococcus aureus. Nature of the assay: Antibacterial activity against Staphylococcus aureus ATCC 29213 assessed as minimum inhibitory concentration incubated for 16 to 20 hrs by CLSI protocol based assay. Format: functional. To be noted: time 16-20 hrs.
Assay [13] deals with Staphylococcus aureus. Nature of the assay: Antibacterial activity against Staphylococcus aureus ATCC 29213 assessed as minimum bactericidal concentration incubated for 16 to 20 hrs by CLSI protocol based assay. The following applies: time 16-20 hrs. The assay is classed as functional.
Assay [14] concerns Staphylococcus aureus. Nature of the assay: Antibacterial activity against methicillin-resistant Staphylococcus aureus ATCC 33591 incubated for 16 to 20 hrs by CLSI protocol based assay. Format: functional, organism-based.
Assay [15] has as its system Staphylococcus aureus. Nature of the assay: Antibacterial activity against methicillin-resistant Staphylococcus aureus ATCC 33591 assessed as minimum inhibitory concentration incubated for 16 to 20 hrs by CLSI protocol based assay. The assay is classed as functional. The following applies: time 16-20 hrs.
Assay [16] has as its system Staphylococcus aureus. Nature of the assay: Antibacterial activity against methicillin-resistant Staphylococcus aureus ATCC 33591 assessed as minimum bactericidal concentration incubated for 16 to 20 hrs by CLSI protocol based assay. Format: functional. The following applies: time 16-20 hrs.
In assay [17] the test system is Cryptococcus neoformans. The experiment in a line: Synergistic antifungal activity against Cryptococcus neoformans H99 assessed as fractional inhibitory concentration incubated for 72 hrs by CLSI protocol based checkerboard assay. Format: functional. A digest of the protocol:
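Checkerboard in RPMI 1640 buffered with MOPS pH 7.0. Final inoculum 1.0 × 10^4 CFU/mL from an overnight H99 culture. […] OD490 read before and after 72 h at 30 °C, normalized to solvent control. FIC ≤0.5 taken as synergy.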

The test system of assay [18] is Cryptococcus neoformans. Nature of the assay: Synergistic antifungal activity against Cryptococcus neoformans H99 assessed as […] at 2 ug/ml incubated for 72 hrs by CLSI protocol based checkerboard assay. The following applies: dose 2 µg/ml. The assay is classed as functional. A digest of the protocol:
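Checkerboard per CLSI. Overnight C. neoformans H99 culture diluted in RPMI 1640 with MOPS, pH 7.0, to final 1.0 × 10^4 CFU/mL. […] Single-agent, solvent and media controls included. OD 490 nm read before and after 30 °C for 72 h, normalized to solvent control. FIC ≤ 0.5 scored as synergy.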

Assay [19] relates to Cryptococcus neoformans. Nature of the assay: Synergistic antifungal activity against Cryptococcus neoformans H99 assessed as fold increase in amphotericin fungicidal activity at 2 ug/ml incubated for 48 hrs by CLSI protocol based yeast peptone dextrose agar plate method. Format: functional. The following applies: dose 2 µg/ml. A digest of the protocol:
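Fungicidal read-out from the H99 checkerboard (RPMI/MOPS pH 7.0, 1.0 × 10^4 CFU/mL, 30 °C, 72 h). Plate shaken, then 2 μL from each well spotted on YPD agar and incubated at 30 °C for 48 h.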

≈ marks a conversion by molar mass, not a printed value.

In the case of `CCCCCCCCCCCC[C@]1(C)C=C/C(=C2/C(=O)O[C@@H](CC(=O)O)C2=O)O1`, the IC50 in assay [1] was 15.3 µg/mL (≈ 37.6 µM); in assay [2], 2.85 µg/mL (≈ 7.01 µM); in assay [5], 6.31 µg/mL (≈ 15.5 µM); in assay [8] it was 0.37 µg/mL (≈ 0.91 µM); in [11], 0.44 µg/mL (≈ 1.08 µM); in assay [14], 0.39 µg/mL (≈ 0.959 µM). Besides, the MIC in [3] came to 10 µg/mL (≈ 24.6 µM); in [6], 10 µg/mL (≈ 24.6 µM); in assay [9], 0.63 µg/mL (≈ 1.55 µM); in assay [12], 1.25 µg/mL (≈ 3.07 µM); in assay [15], 0.63 µg/mL (≈ 1.55 µM). In addition, the minimal fungicidal concentration (MFC) in assay [4] worked out at 10 µg/mL (≈ 24.6 µM); in assay [7] it was 10 µg/mL (≈ 24.6 µM); in assay [10], 0.63 µg/mL (≈ 1.55 µM). The MBC in assay [13] was found to be 20 µg/mL (≈ 49.2 µM); in [16], 10 µg/mL (≈ 24.6 µM).

As for `C[C@@H]1[C@H](O)[C@@H](C)/C=C/C=C/C=C/C=C/C=C/C=C/C=C/[C@H](O[C@@H]2O[C@H](C)[C@@H](O)[C@H](N)[C@@H]2O)C[C@@H]2O[C@](O)(C[C@@H](O)C[C@@H](O)[C@H](O)CC[C@@H](O)C[C@@H](O)CC(=O)O[C@H]1C)C[C@H](O)[C@H]2C(=O)O` [AMPHOTERICIN B], the IC50 in assay [1] is 0.14 µg/mL (≈ 0.152 µM); in assay [2], 0.21 µg/mL (≈ 0.227 µM); in assay [5], 0.74 µg/mL (≈ 0.801 µM); in [8], 0.35 µg/mL (≈ 0.379 µM). Moreover, the MIC in [3] and in assay [9] was 0.63 µg/mL (≈ 0.682 µM) in each case. For the same compound, the MFC in assay [4] and in assay [10] was 0.63 µg/mL (≈ 0.682 µM) in each case. Moreover, in assay [17], the FIC amounted to 0.3.

`CCCCCCCCCCCC[C@]1(C)C=C/C(=C2/C(=O)O[C@@H](CC(=O)OC)C2=O)O1`: the IC50 in [5] was determined as 20 µg/mL (≈ 47.6 µM); in [8], 0.63 µg/mL (≈ 1.5 µM); in assay [11] it was 1.08 µg/mL (≈ 2.57 µM); in assay [14], 0.71 µg/mL (≈ 1.69 µM). The minimum inhibitory concentration (MIC) in [9] came to 1.25 µg/mL (≈ 2.97 µM); in [12], 2.5 µg/mL (≈ 5.94 µM); in [15] it was 1.25 µg/mL (≈ 2.97 µM). Besides, the minimum fungicidal concentration (MFC) in [10] turned out to be 1.25 µg/mL (≈ 2.97 µM). Moreover, the MBC in [13] was determined as 10 µg/mL (≈ 23.8 µM); in [16], 5 µg/mL (≈ 11.9 µM). The figures for the “fold change (FC)” value in assay [18] and in [19] were 16 and 8, respectively.

The IC50 is the concentration that inhibits the measured activity by half. Read a low IC50 as greater potency in that assay. Usually MIC stands for the smallest concentration in the dilution series that meets the test's criterion for growth inhibition. The term MFC denotes the lowest tested concentration that kills the fungus rather than only halting it. For orientation: MBC means the smallest concentration meeting the test's criterion for killing.
